In article PMC6309585 (Investigational new drugs, 2018):

What was measured:
GST [1] = assay: Glutathione-S-transferase protein expression in colon and liver; type: in vivo, Apc^Min/+ mice; conditions: for GST protein expression: colon, RVT and BaP administered separately, compared to no treatment group; for Glutathione-S-transferase protein expression: liver, in comparison to control mice
Method in brief: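 Western blot of total colon and liver protein: 10% SDS–PAGE, transfer to PVDF, mouse anti-GST and rabbit anti-GAPDH antibodies, detection with IRDye680 anti-mouse and IRDye800 anti-rabbit secondaries. GST signal was normalized to GAPDH. […] Values are mean ± SE, n = 10.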

[2] = Pharmacokinetics of BaP and RVT in plasma after oral gavage; type: in vivo, Apc^Min/+ mice; conditions: for half-life / Clearance (Cl) / Volume of distribution (Vd): plasma; for Clearance (Cl) / Volume of distribution (Vd): oral gavage, BaP 100 μg/kg bw, RVT 45 μg/kg bw, mean ± SE, n = 10
GST mRNA = GST mRNA expression; type: in vivo, Apc^Min/+ mice; conditions: compared to the no treatment group
BaP-induced colon tumors [3] = conditions: orally administered RVT; mice exposed to BaP compared to BaP alone; cited from earlier work
GST [4] = assay: GST activity in colon and liver; type: in vivo, Apc^Min/+ mice; conditions: liver; compared to BaP alone
Method in brief: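 Colon and liver protein from Apc^Min/+ mice was assayed for GST activity with a commercial kit. […] Tissues were collected 60 days after exposure; n = 10 per group.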

CYP1B1 mRNA = CYP1B1 mRNA expression; type: in vivo, Apc^Min/+ mice; conditions: liver
DNA [5] = assay: Oxidative DNA damage; type: in vivo, Apc^Min/+ mice; conditions: text: colon, Fig. 9B; RVT prior to and simultaneously with BaP; compared to BaP treatment only
DNA [6] = assay: BaP-DNA adducts by 32P-postlabeling and TLC in colon and liver; type: in vivo, Apc^Min/+ mice
[7] = HPLC analysis of BaP organic and aqueous metabolites in plasma, colon and liver; type: in vivo, Apc^Min/+ mice; conditions: colon, RVT simultaneously or prior to BaP, compared to BaP alone
BaP-induced colon tumors [8] = assay: BaP-induced colon tumors/adenomas; type: in vivo, Apc^Min/+ mice; conditions: RVT administration post BaP subchronic exposure; data not shown

Row | Structure (SMILES) | GST protein expression (GST [1]) | Glutathione-S-transferase protein expression (GST [1]) | Elimination rate (Kd) ([2]; male, ApcMin/+, mouse, in vivo, po) | half-life ([2]; male, ApcMin/+, mouse, po) | Clearance (Cl) [2] | Volume of distribution (Vd) [2] | Decrease in GST mRNA expression (GST mRNA; colon) | Incidence, size and number of adenomas formed in the colon (BaP-induced colon tumors [3]) | GST activity (GST [4]) | CYP1B1 mRNA expression (CYP1B1 mRNA) | Base pair damage (apurinic/apyrimidinic sites) (DNA [5]) | Stable BaP-DNA adduct concentrations (DNA [6]) | BaP aqueous metabolite levels [7] | BaP organic metabolite concentrations [7] | Reversal of BaP-induced carcinogenic effects (tumor count and size) (BaP-induced colon tumors [8]) | GST mRNA expression (GST mRNA; liver, RVT either simultaneously or prior to BaP treatment)
1 | c1ccc2c(c1)cc1ccc3cccc4ccc2c1c34 [BaP, Benzo(a)pyrene] | increased | significantly decreased | 0.17 ± 0.06 h | 1.8 ± 0.018 h | 2.4 ± 0.24 mL/day/kg | 0.00058 ± 4.5e-05 L/kg | 50% |  |  |  |  |  |  |  |  | 
2 | Oc1ccc(C=Cc2cc(O)cc(O)c2)cc1 [RVT, 3,5,4′-trihydroxystilbene] | increased | significantly decreased |  | 1 ± 0.011 h | 1.9 ± 0.14 mL/day/kg | 0.00044 ± 5e-05 L/kg |  | decrease | no significant changes | feeble expression | significant reduction | reduced | increases | significantly decreased | failed to reverse | increase
